ChEMBL document CHEMBL1155506 (J Med Chem, 2010)
pIC50, pKi: −log10 of the molar value.

Tests used:
[1] = molecular target: 5-hydroxytryptamine receptor 2A (Homo sapiens, UniProt P28223); assay: Displacement of [125I]DOI from human recombinant 5HT2A receptor expressed in HEK293 cells by scintillation counting; assay type: cell-based
How it was run: (§1)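 Crude plasma membranes from HEK293 cells stably expressing the human receptor (5–25 μg protein), in 20 mM HEPES pH 7.4 with 10 mM MgCl2. Incubated with 0.5 nM [125I]DOI and test compound (1 pM–10 μM) for 1 h at room temperature; nonspecific binding defined with 10 μM cold DOI. Filtered, washed with ice-cold Tris buffer and scintillation counted in triplicate.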

[2] = molecular target: T1, 5-hydroxytryptamine receptor 2C (Homo sapiens, UniProt P28335); assay: Displacement of [125I]DOI from human recombinant 5HT2C receptor expressed in HEK293 cells by scintillation counting; assay type: cell-based; how it was run: as §1
T1 sequence (P28335 whole entry): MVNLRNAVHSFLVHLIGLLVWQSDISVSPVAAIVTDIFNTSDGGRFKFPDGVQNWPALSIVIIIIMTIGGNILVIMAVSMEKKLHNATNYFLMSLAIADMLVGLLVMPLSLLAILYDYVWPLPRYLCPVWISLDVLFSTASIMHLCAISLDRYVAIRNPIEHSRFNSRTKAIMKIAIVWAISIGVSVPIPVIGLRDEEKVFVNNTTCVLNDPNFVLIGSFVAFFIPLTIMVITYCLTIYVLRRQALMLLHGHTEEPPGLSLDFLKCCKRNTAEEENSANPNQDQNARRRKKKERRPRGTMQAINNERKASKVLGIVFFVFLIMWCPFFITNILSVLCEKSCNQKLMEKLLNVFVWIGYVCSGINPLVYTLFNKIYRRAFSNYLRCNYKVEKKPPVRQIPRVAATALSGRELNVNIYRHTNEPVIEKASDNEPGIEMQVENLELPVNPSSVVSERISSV

hERG (KCNH2) = hERG (KCNH2) (Homo sapiens, UniProt Q12809); assay: Inhibition of human ERG at 3 uM by patch clamp assay
[3] = Antiplatelet activity in human platelet rich plasma assessed as inhibition of ADP-induced aggregation preincubated for 1 min before 5-HT and ADP challenge measured after 3 mins by turbidimetry

Sequence of hERG (KCNH2) (Q12809 whole entry): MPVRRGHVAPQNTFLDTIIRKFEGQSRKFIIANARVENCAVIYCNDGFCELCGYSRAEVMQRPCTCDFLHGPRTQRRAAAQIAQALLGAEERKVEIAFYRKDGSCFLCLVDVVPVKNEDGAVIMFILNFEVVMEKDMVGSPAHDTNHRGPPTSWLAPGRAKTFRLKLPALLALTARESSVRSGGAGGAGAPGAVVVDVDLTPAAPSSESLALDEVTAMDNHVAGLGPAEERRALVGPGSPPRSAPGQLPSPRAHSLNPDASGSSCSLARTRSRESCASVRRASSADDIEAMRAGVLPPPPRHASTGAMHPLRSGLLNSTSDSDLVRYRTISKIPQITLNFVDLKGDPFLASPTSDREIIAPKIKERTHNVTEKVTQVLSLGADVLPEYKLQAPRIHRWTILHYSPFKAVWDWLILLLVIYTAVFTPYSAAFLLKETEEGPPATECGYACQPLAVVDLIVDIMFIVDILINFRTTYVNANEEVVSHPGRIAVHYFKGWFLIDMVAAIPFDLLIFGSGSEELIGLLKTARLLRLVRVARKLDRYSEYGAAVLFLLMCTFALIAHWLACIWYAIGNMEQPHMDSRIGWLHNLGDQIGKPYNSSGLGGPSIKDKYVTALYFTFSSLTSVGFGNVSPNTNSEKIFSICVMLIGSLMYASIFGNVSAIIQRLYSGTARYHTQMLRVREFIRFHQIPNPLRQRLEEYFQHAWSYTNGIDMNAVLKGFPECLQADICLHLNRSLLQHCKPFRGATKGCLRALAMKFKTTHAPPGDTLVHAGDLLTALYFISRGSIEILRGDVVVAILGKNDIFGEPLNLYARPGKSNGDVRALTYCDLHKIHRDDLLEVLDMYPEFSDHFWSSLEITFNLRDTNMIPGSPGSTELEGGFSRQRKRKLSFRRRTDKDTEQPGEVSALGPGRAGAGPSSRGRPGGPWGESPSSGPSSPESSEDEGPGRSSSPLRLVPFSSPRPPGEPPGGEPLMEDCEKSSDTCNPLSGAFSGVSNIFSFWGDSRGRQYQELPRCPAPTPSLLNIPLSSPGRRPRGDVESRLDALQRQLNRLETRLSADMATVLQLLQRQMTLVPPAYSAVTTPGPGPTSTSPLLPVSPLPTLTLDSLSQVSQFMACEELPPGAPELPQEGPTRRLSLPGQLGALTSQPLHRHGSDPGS
Sequence of 5-hydroxytryptamine receptor 2A (P28223 whole entry): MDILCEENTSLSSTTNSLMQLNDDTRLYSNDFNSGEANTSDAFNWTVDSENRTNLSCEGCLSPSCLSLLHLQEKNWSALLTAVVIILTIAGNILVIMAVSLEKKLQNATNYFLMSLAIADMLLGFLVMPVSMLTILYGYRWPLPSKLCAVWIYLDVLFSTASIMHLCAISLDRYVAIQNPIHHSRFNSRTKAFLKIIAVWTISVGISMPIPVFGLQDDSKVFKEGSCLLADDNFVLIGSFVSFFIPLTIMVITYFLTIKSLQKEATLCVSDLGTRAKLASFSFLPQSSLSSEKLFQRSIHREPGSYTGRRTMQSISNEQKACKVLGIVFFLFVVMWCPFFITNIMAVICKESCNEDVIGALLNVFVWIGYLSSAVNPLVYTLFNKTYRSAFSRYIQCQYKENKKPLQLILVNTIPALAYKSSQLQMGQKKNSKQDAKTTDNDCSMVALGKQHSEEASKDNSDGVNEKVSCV

In the case of `COc1cccc(C(=O)Nc2ccc(OCCN3CCN(S(C)(=O)=O)CC3)c(-c3ccnn3C)c2)c1`, the pKi [1] was 7.55, the pKi [2] was less than 5.00 and the inhibition at 3 µM (hERG (KCNH2)) was 23%.
`Cn1ncc(Cl)c1-c1cc(NC(=O)c2cccc(C(F)(F)F)c2)ccc1OCCN1CCNC(=O)C1` showed a pKi [1] of 8.28, a pIC50 [3] of 6.90 and a pKi [2] of less than 5.00. For the same molecule, the inhibition at 3 µM (hERG (KCNH2)) was 53%.
